From ChEMBL document CHEMBL3425449, “Identification of MK-8133: An orexin-2 selective receptor antagonist with favorable development properties” (Bioorg Med Chem Lett, 2015)
Values after ≈ are worked out from the molar mass of the structure shown.

Columns and labels:
CHO-K1 = assay: Selectivity index, ratio of IC50 for human OX1R expressed in CHOK1 cells to IC50 for human OX2R expressed in CHOK1 cells by FLIPR assay; format: cell-based
How it was run: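 Ratio of OX1R FLIPR IC50 to OX2R FLIPR IC50. Both come from Ca2+-flux assays on human orexin receptors expressed in CHO-K1 cells, each averaged over n ≥ 2 experiments.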

[1] = target: T1, Orexin/Hypocretin receptor type 1 (Homo sapiens, UniProt O43613); assay: Antagonist activity against human OX1R expressed in CHOK1 cells assessed as inhibition of orexin A-induced […] Ca2+ mobilization by FLIPR assay; format: functional, cell-based, CHO-K1
T1 sequence (O43613 whole entry): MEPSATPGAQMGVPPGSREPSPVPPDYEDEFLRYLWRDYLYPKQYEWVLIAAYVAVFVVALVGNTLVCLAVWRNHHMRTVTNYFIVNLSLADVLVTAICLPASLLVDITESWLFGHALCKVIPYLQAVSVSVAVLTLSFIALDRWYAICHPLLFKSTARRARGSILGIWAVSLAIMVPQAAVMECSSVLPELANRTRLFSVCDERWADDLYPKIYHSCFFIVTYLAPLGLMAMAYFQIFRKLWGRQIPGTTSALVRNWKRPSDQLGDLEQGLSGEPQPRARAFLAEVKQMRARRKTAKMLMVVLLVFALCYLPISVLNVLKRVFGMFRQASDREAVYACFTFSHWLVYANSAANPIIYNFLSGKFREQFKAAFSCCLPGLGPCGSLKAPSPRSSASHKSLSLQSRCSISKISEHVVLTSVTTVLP
How it was run: (§1)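 Cell-based FLIPR assay measuring Ca2+ flux as the functional read-out of orexin receptor antagonism. Target is the human orexin receptor expressed in CHO-K1 cells.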

Orexin receptor type 2 [2] = target: T2, Orexin receptor type 2 (Homo sapiens, UniProt O43614); assay: Displacement of [3H]-(S)-N-(2-(1H-pyrrol-1-yl)phenyl)-1-(2-(1-methyl-1H-benzo[d]imidazol-2-ylthio)acetyl)pyrrolidine-2-carboxamide from human OX2R expressed in CHOK1 cells by radioligand binding assay; format: cell-based, CHO-K1
T2 sequence (O43614 whole entry): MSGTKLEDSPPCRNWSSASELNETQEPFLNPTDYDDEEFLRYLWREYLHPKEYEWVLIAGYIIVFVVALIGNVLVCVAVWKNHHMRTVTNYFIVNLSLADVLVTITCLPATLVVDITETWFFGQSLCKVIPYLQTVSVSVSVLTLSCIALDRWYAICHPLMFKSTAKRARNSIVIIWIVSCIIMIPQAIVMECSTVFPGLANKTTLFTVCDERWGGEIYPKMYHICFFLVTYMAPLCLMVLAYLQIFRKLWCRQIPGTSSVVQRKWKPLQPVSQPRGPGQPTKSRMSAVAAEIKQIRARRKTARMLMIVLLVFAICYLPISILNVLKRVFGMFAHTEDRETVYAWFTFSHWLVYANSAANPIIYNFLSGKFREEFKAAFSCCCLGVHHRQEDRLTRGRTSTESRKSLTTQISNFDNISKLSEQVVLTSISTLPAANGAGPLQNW
How it was run: (§2)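 Radioligand competition binding on membranes from CHO-K1 cells overexpressing the human orexin receptor.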

Orexin receptor type 2 [3] = target: T2, Orexin receptor type 2; assay: Antagonist activity against human OX2R expressed in CHOK1 cells assessed as inhibition of orexin A-induced […] Ca2+ mobilization by FLIPR assay; format: functional, cell-based, CHO-K1; how it was run: as §1
[4] = target: T1, Orexin/Hypocretin receptor type 1; assay: Displacement of [3H]-(S)-N-(biphenyl-2-yl)-1-(2-(1-methyl-1H-benzo[d]imidazol-2-ylthio)acetyl)pyrrolidine-2-carboxamide from human OX1R expressed in CHOK1 cells by radioligand binding assay; format: cell-based, CHO-K1; how it was run: as §2
[5] = Lipophilicity, log D of the compound by HPLC method; format: physicochemical
[6] = Solubility of the compound at pH 7; format: physicochemical; conditions: buffer
[7] = Intrinsic clearance in human microsomes; format: ADME, Microsome
[8] = Oral bioavailability in Wistar Han rat at 10 mg/kg; format: ADME, organism-based; conditions: in vivo
How it was run: (§3)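 Pharmacokinetics in Wistar Han rats (n = 2) after intravenous and oral dosing. Oral dose was 10 mg/kg in PEG400:Tween80/water 40:10:50. IV dose was 2 mg/kg in DMSO/PEG400/water 20:60:20.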

[9] = Volume of distribution at steady state in dog at 10 mg/kg, po or 2 mg/kg, iv; format: ADME, organism-based, Canis lupus familiaris; conditions: in vivo, read-out: Vdss
How it was run: (§4)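 Dog pharmacokinetics determined after intravenous and oral administration.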

[10] = Half life in Wistar Han rat at 10 mg/kg, po or 2 mg/kg, iv; format: ADME, organism-based; conditions: in vivo; how it was run: as §3
[11] = Clearance in Wistar Han rat at 10 mg/kg, po or 2 mg/kg, iv; format: ADME, organism-based; conditions: in vivo; how it was run: as §3
[12] = Clearance in dog at 10 mg/kg, po or 2 mg/kg, iv; format: ADME, organism-based, Canis lupus familiaris; conditions: in vivo; how it was run: as §4
[13] = Volume of distribution at steady state in Wistar Han rat at 10 mg/kg, po or 2 mg/kg, iv; format: ADME, organism-based; conditions: in vivo, read-out: Vdss; how it was run: as §3
[14] = Half life in dog at 10 mg/kg, po or 2 mg/kg, iv; format: ADME, organism-based, Canis lupus familiaris; conditions: in vivo; how it was run: as §4
[15] = Oral bioavailability in dog at 10 mg/kg; format: ADME, organism-based, Canis lupus familiaris; conditions: in vivo; how it was run: as §4

Row | SMILES | Ratio IC50 (CHO-K1) | IC50 [1] | Ki (Orexin receptor type 2 [2]) | IC50 (Orexin receptor type 2 [3]) | Ki [4] | further results
1 | CSc1ccnc(O[C@@H]2CC[C@@H](C)N(C(=O)c3ccccc3-n3nccn3)C2)c1 | 16 | 110 nM | 0.2 nM | 6.7 nM | 39 nM | 
2 | C[C@@H]1CC[C@@H](Oc2cc(Cl)ccn2)CN1C(=O)c1ccccc1-n1nccn1 | 51 |  | 1.4 nM | 11 nM | 120 nM | 
3 | C#Cc1ccnc(O[C@@H]2CC[C@@H](C)N(C(=O)c3ccccc3-n3nccn3)C2)c1 | 23 | 240 nM | 0.6 nM | 10 nM | 49 nM | 
4 | C[C@@H]1CC[C@@H](Oc2cc(F)ccn2)CN1C(=O)c1ccccc1-n1nccn1 | 68 |  | 3.9 nM |  | 430 nM | 
5 | C[C@@H]1CC[C@@H](Oc2cc(Br)ccn2)CN1C(=O)c1ccccc1-n1nccn1 | 37 | 380 nM | 1.8 nM | 10 nM | 130 nM | 
6 | CCOC(=O)c1ccccc1C(=O)N1C[C@H](Oc2cc(C#N)ccn2)CC[C@H]1C | 349 | 7100 nM |  | 21 nM |  | logD ([5]; read-out: logD): 3.2; solubility ([6]; read-out: solubility): 121 µM (≈ 47.6 µg/mL); CLint scaled [7]: 37 mL/min/kg
7 | C[C@@H]1CC[C@@H](Oc2cc(C#N)ccn2)CN1C(=O)c1ccccc1-n1nccn1 | 293 | 3800 nM |  | 13 nM | 830 nM | logD ([5]; read-out: logD): 3; solubility ([6]; read-out: solubility): 148 µM (≈ 57.5 µg/mL); bioavailability [8]: 17%; Vd [9]: 1.5 L/kg; CLint scaled [7]: 16 mL/min/kg; half-life [10]: 1.7 h; clearance [11]: 18 mL/min/kg; clearance [12]: 27 mL/min/kg; Vd [13]: 1.7 L/kg; half-life [14]: 1.1 h; bioavailability [15]: 13%
8 | C[C@@H]1CC[C@@H](Oc2cc(I)ccn2)CN1C(=O)c1ccccc1-n1nccn1 | 57 |  | 0.4 nM | 7.2 nM | 59 nM | 
9 | C[C@@H]1CC[C@@H](Oc2cc(N(C)C)ccn2)CN1C(=O)c1ccccc1-n1nccn1 | 12 | 1500 nM | 4.5 nM | 130 nM | 1400 nM | 
10 | C[C@@H]1CC[C@@H](Oc2ccccn2)CN1C(=O)c1ccccc1-n1nccn1 |  |  | 2400 nM |  | 14000 nM | 
11 | C[C@@H]1CC[C@@H](Oc2cc(-c3ccccc3)ccn2)CN1C(=O)c1ccccc1-n1nccn1 | 54 | 2400 nM | 3.8 nM | 45 nM | 360 nM | 
12 | COC(=O)c1ccnc(O[C@@H]2CC[C@@H](C)N(C(=O)c3ccccc3-n3nccn3)C2)c1 | 82 | 1800 nM | 3.9 nM | 22 nM | 310 nM | 
13 | CCc1ccnc(O[C@@H]2CC[C@@H](C)N(C(=O)c3ccccc3-n3nccn3)C2)c1 | 28 | 310 nM | 0.6 nM | 11 nM | 57 nM | 
14 | C[C@@H]1CC[C@@H](Oc2cc(C#N)ccn2)CN1C(=O)c1ccccc1CC(F)(F)F | > 312 | > 10000 nM |  | 32 nM |  | logD ([5]; read-out: logD): 3.6; solubility ([6]; read-out: solubility): 95 µM (≈ 38.3 µg/mL); CLint scaled [7]: 132 mL/min/kg
15 | C[C@@H]1CC[C@@H](Oc2cc(C(F)(F)F)ccn2)CN1C(=O)c1ccccc1-n1nccn1 | 21 | 370 nM | 0.2 nM |  | 64 nM | 
16 | Cc1ccnc(O[C@@H]2CC[C@@H](C)N(C(=O)c3ccccc3-n3nccn3)C2)c1 | 49 | 788 nM | 2.6 nM |  | 166 nM | 
17 | Cc1cccnc1O[C@@H]1CC[C@@H](C)N(C(=O)c2ccccc2-n2nccn2)C1 |  |  | 621 nM |  | 4760 nM | 
18 | C[C@@H]1CC[C@@H](Oc2cc(S(C)(=O)=O)ccn2)CN1C(=O)c1ccccc1-n1nccn1 | 33 | 510 nM | 0.9 nM | 16 nM | 350 nM | 
19 | Cc1cccc(O[C@@H]2CC[C@@H](C)N(C(=O)c3ccccc3-n3nccn3)C2)n1 | 23 | 745 nM | 7.6 nM | 33 nM | 12 nM | 
20 | C[C@@H]1CC[C@@H](Oc2cc(C#N)ccn2)CN1C(=O)c1ccccc1OC(F)F | > 314 | > 10000 nM |  | 37 nM |  | logD [5]: ND(Insoluble); solubility [6]: Insoluble; CLint scaled [7]: 43 mL/min/kg
21 | Cc1nc(-c2ccccc2C(=O)N2C[C@H](Oc3cc(C#N)ccn3)CC[C@H]2C)no1 | 361 | 8400 nM |  | 25 nM |  | logD ([5]; read-out: logD): 3; solubility ([6]; read-out: solubility): 162 µM (≈ 65.4 µg/mL); bioavailability [8]: 26%; Vd [9]: 0.54 L/kg; CLint scaled [7]: 23 mL/min/kg; half-life [10]: 1.3 h; clearance [11]: 30 mL/min/kg; clearance [12]: 4.6 mL/min/kg; Vd [13]: 1.3 L/kg; half-life [14]: 1.5 h; bioavailability [15]: 54%
22 | C[C@@H]1CC[C@@H](Oc2cc(C(=O)N(C)C)ccn2)CN1C(=O)c1ccccc1-n1nccn1 | > 105 | > 10000 nM | 6.5 nM | 95 nM | 470 nM | 
23 | COc1ccnc(O[C@@H]2CC[C@@H](C)N(C(=O)c3ccccc3-n3nccn3)C2)c1 | 49 |  | 1.3 nM |  | 140 nM | 
24 | CC(C)OC(=O)c1ccccc1C(=O)N1C[C@H](Oc2cc(C#N)ccn2)CC[C@H]1C | 87 | 3300 nM |  | 38 nM |  | logD ([5]; read-out: logD): 3.6; solubility ([6]; read-out: solubility): 115 µM (≈ 46.9 µg/mL)
25 | Cc1ccc(O[C@@H]2CC[C@@H](C)N(C(=O)c3ccccc3-n3nccn3)C2)nc1 | 16 | 142 nM | 2.6 nM | 9 nM | 37 nM | 
